Compound activity (PubChem)
This is a sample that favours compounds with a hit; in the whole collection about 1.3% have one here.
Rev-RRE block = inhibitors of HIV-1 Rev-RRE RNA interaction; Rev peptide-RRE RNA binding, FRET; actives 0.79% (n = 97,000); P05866; inhibition, % at 8 µM;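 active = inhibition above the screen-wide mean plus 3 SD, cut at about 35% in these data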;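 note: 0% = median DMSO wells and 100% = median Neomycin B control wells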
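Assay system: Labelled RRE RNA duplex and labelled Rev peptide | Times: 5 min preincubation and 15 min binding, 25 °C | Detection: FRET, ex 480 nm, em 540 and 671 nm | Evaluation: % inhibition of FRET ratio versus controls | Benchmarks: DMSO wells as 0% and neomycin B wells as 100% inhibition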
LYP inh 2 = LYP (human) phosphatase inhibition; Q9Y2R2; inhibition, % at 2 µM; AID 640; actives 0.21% (n = 96,000); recombinant LYP catalytic domain, DiFMUP fluorescence;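 active = inhibition at 2 µM at or above a set limit, the screen mean plus 3 SD, cut at about 24% in these data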;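 note: 0% = DMSO with enzyme and 100% = enzyme fully blocked by orthovanadate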
Target sequence (Q9Y2R2 whole entry, looked up, the tested form may be a part): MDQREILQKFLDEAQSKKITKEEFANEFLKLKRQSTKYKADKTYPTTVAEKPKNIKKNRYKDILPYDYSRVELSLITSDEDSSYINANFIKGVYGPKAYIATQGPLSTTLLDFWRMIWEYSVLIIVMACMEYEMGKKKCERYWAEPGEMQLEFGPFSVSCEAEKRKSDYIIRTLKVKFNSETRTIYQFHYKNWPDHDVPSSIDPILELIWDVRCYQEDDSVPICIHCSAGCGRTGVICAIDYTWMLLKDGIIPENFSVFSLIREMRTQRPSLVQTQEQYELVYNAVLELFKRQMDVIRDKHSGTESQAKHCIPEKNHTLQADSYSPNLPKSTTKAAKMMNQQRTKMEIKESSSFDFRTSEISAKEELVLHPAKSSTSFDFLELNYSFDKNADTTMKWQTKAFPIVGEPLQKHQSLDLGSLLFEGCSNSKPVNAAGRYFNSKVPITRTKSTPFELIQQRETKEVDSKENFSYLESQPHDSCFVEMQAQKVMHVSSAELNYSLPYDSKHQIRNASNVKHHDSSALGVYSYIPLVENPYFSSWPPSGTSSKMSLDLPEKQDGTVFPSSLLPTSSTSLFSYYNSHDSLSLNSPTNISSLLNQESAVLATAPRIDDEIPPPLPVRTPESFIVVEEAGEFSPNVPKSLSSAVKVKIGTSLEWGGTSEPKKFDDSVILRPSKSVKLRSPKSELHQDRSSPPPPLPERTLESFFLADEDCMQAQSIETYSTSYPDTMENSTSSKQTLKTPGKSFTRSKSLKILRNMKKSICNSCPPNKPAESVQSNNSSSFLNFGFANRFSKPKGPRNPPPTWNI
EphB4 ephrin blk = antagonists of human EphB4-ephrin-B2 interaction. actives 0.15% (n = 97,000). P54760. AID 720. inhibition, % at 7 µM. EphB4 LBD / TNYL-RAW-Alexa532 peptide, fluorescence polarization;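 active = inhibition above the screen-wide mean inhibition plus 3 SD, cut at about 15% in these data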;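 note: 0% = DMSO wells and 100% = excess unlabeled TNYL-RAW peptide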
LYP act = LYP (human) phosphatase activation. Q9Y2R2. recombinant LYP, DiFMUP fluorescence; 0 = plate median, 100 = signal doubled. activation, % at 2 µM. actives 0.11% (n = 96,000). AID 697;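 active = activation at 2 µM above a set limit, the mean plus 5 SD, cut at about 37% in these data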
An asterisk follows results filed as active; x = not tested or not shown; [ ] = dose if it differs, or a comment.

SMILES	Rev-RRE block	LYP inh 2	EphB4 ephrin blk	LYP act
N#CC1=C(N)SC(N)=C(C#N)C1c1cccc(O)c1	74*	-14	5	11
CC1=C(C(=O)OC(C)C)C(c2ccc(Br)s2)NC(=O)N1C (configuration not stated)	8	2	-9	-5
CC(C)C(C)(C#N)NC(=O)CSc1nnc(-c2ccccc2)o1 (configuration not stated)	-2	4	0	-2
COc1cc(C2C(C#N)=C(N)OC3=C2C(=O)CC(C)(C)C3)c([N+](=O)[O-])cc1OC (configuration not stated)	49*	-2	6	6
N#C/C(=C(/O)COC(=O)CCc1ccc(S(=O)(=O)N2CCOCC2)cc1)c1nc2ccccc2[nH]1	45*	2	-1	-3
COc1ccccc1/C=C\C=N\n1c(C2CCCCC2)n[nH]c1=S	0	25*	4	-22
CCOC(=O)N1CCC(n2c(SCC(=O)NCCC3=CCCCC3)nc3ccccc3c2=O)CC1	6	6	15*	-8
COC(=O)Cc1c(O)ccn(Cc2cccc3ccccc23)c1=O	12	-2	0	5
Cc1ccc(-c2cnc(N)n2C)cc1C	9	8	3	-5
O=C1C2C(C(=O)N1CCc1ccccc1)C1C=CC2C12CC2 (configuration not stated)	3	45*	5	-44
Cc1cc(=O)oc(C)c1C(=O)Nc1ccc2ncccc2c1	125*[fluorescence artefact?]	7	3	-5
CO/N=C/NC(=O)c1c(OC)ccnc1Oc1cccc(C(F)(F)F)c1	9	5	6	-2
O=c1oc2c3c4c(cc2c(C(F)(F)F)c1CCN1CCOCC1)CCCN4CCC3	113*[fluorescence artefact?]	3	9	0
O=C(CCn1cccc1)Nc1cccc(F)c1	8	-2	0	3
CCN(CC)c1ccc(/C=c2\sc3nnc(-c4ccccc4Cl)n3c2=O)cc1	134*[fluorescence artefact?]	-6	-6	7
Cc1nc2cccc(C)n2c(=O)c1Cl	3	-4	1	5
CCCSc1nc(C)c(-c2csc(C(C#N)=C3CCCC3)n2)cc1C#N	12	26*	4	-27
Oc1ccc2ccccc2c1C=Nc1ccc(N2CCOCC2)cc1	72*[fluorescence artefact?]	2	4	-1
Cc1cc(C)n2nc(SC3CCCCN(C(=O)c4ccc(F)cc4)C3=O)nc2n1 (configuration not stated)	12	-7	19*	5
Cc1c(Br)c([N+](=O)[O-])nn1C(C)C(=O)Nc1ccc2c(c1)OCO2 (configuration not stated)	1	1	-7	1
COCCCn1c(-c2ccccc2Cl)n[nH]c1=S	0	0	-7	1
CN(C)c1ccc(/C=C/c2cc[n+]([O-])cc2)cc1	120*[fluorescence artefact?]	-6	4	7
Cc1ccc(S(=O)(=O)c2c(COC(=O)c3ccc(Cl)cc3)c(-c3ccccc3)nn2C)cc1	73*	7	-3	-8
CC(=O)[C@@H]1[C@@H]2C(=O)N(C3CCCCC3)C(=O)[C@@H]2C2c3ccccc3C=CN21 (some centres not stated)	41*	2	3	2
Cc1cc(-c2ccco2)n2c(nc3ccccc32)c1C#N	47*	4	9	-3
SMILES	Rev-RRE block	LYP inh 2	EphB4 ephrin blk	LYP act
CN(C)c1ccc(C(=O)OCC(=O)NCC2CCCO2)cc1 (configuration not stated)	2	-1	-10	-2
CCCCCCc1cc2cc(-c3nnc(-c4cc(OC)c(OC)c(OC)c4)o3)c(=O)oc2cc1O	135*[fluorescence artefact?]	43*	-2	-43
N#Cc1c(N)nc2c3c(sc(=N)c2c1N)NC(=O)CC3c1ccccc1 (configuration not stated)	49*	9	-2	-4
Cc1cc2nc(C)n(CCCNC(=O)Nc3ccc(F)cc3)c2cc1C	8	6	-3	-6
CC(=O)NC1CC2CCCC(C1)N2C(=O)Nc1ccccc1 (configuration not stated)	3	60*	1	-59
COc1ccc(NC(=O)CSc2nc3c(c(-c4cccs4)c2C#N)CN(C)CC3)cc1OC	63*	-6	5	10
COc1cc(/C=C(\C#N)c2nc3c(s2)CCCC3)ccc1O	72*	-8	0	10
CC1=C(C(N)=O)C(c2ccccn2)n2nc(SCc3ccccc3Cl)nc2N1 (configuration not stated)	4	-10	-9	8
CSc1nnc(-c2sc(-c3ccccc3)nc2C)n1C	-1	10	-7	-6
O=C(NCC1CCCO1)c1onc(CSc2ccc(Cl)cc2)c1C(=O)O (configuration not stated)	-2	-4	-6	7
O=C(CSc1nc2ccccc2c2nc3ccccc3n12)NCc1ccco1	0	30*	5	-25
CC1(C)CC(=O)C2=C(C1)Nc1ccccc1N=C2	45*	-8	-2	6
CCn1nc(C)c(/C=C2\CCCC3=C2OC(N)=C(C#N)C3c2c(C)nn(CC)c2C)c1C (configuration not stated)	47*	2	-7	-3
Cc1nc2c(c(=O)n1CCC1=CCCCC1)c1nc3ccccc3nc1n2/N=C/c1ccccc1	2	39*	3	-39
COc1ccc(N=Cc2sc(O)c3ccccc23)cc1	129*[fluorescence artefact?]	6	-6	-5
O=C1c2cccc3c([N+](=O)[O-])ccc(c23)C(=O)N1c1ccc(Cl)cn1	69*	5	-2	-2
CS(=O)(=O)n1nc(-c2ccc(Cl)cc2)nc1SCc1ccccc1	24	4	4	-2
CC(C)N1CC=C2C(C#N)=C(N)C(C#N)(C#N)[C@H](c3ccoc3)[C@H]2C1	107*[fluorescence artefact?]	3	0	2
COc1ccc(-c2nnc(-c3cc4ccccc4oc3=O)o2)cc1	7	-4	3	3
O=c1[nH]c2cc3c(cc2cc1C(c1nnnn1Cc1ccccc1)N1CCN2CCCC2C1)OCCO3 (configuration not stated)	16	-1	-5	-1
O=C(c1ccco1)[C@@H]1[C@@H]2C(=O)N(c3ccc(F)cc3)C(=O)[C@@H]2C2c3ccccc3C=CN21 (some centres not stated)	42*	1	11	-1
O=C(Nc1nnc(SCc2ccccc2)s1)c1cccs1	2	-8	-4	12
CCCCC1(C)OC(=O)C(=Cc2ccc(N(CC)CC)cc2)C(=O)O1 (configuration not stated)	87*[fluorescence artefact?]	-10	-12	11
O=C(CSc1nnc(CNC(=O)c2ccccc2F)o1)c1ccccc1	-5	0	0	0
CC(=O)Nc1sc2c(c1CN1CCN(c3ccc(F)cc3)CC1)CCCC2	-6	-7	-1	8
CCOc1ccc2[nH]c(=O)c(CN(Cc3ccco3)Cc3nnnn3Cc3ccccc3)cc2c1	6	-15	-6	12
O=C(O)c1cc2c(ccc3ccccc32)o1	8	1	0	-4
O=C(O)c1ccccc1C1=Nc2ccc(O)cc2Oc2cc(O)ccc21	78*	9	-4	-12
CNC(=S)NNC(=O)c1cccn(Cc2ccc(Cl)cc2Cl)c1=O	2	54*	-5	-53
